# In the array DNA melting data of Ke et al. (doi:10.1101/2024.01.08.574731):
# Tests used:
# [1] = folding enthalpy; higher = less favourable; fluorescence melt of hairpins on a sequencing array, two-state fit; conditions: sodium 0.088 M
# How it was run: (§1)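 Cy3 fluorescence of library hairpins on a sequenced MiSeq flow cell, with annealed Cy3 and quencher oligos, was imaged in 50 mM Na-HEPES pH 8.0, 25 mM NaCl in 2.5 °C steps up to 60 °C. Signals were normalised to pre-quench Cy3 and to control variants. Melting temperature and folding enthalpy came from bootstrapped two-state fits, inverse-variance combined over four replicates. Fitted temperatures were raised by 9.35 °C to match UV melts.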
# [2] = melting temperature; fluorescence melt of hairpins on a sequencing array, two-state fit, raised by 9.35 °C to match UV melts; conditions: sodium 0.088 M
# How it was run: as §1
Sequence,folding enthalpy [1],Tm [2]
GATCCACTTTGGATC ((((((...)))))),-33.3 kcal/mol,53.1 °C
GTATTCGGAAACAAATAC (((((.(....).))))),-10.3 kcal/mol,22.5 °C
GATCCAAAGATGGATC ((((((....)))))),-26.4 kcal/mol,44.5 °C
GAGGCCGAAAGGCTACTC ((((((....)))..))),-11.7 kcal/mol,42.9 °C
GCTAGTGGAAACACTAAC (.(((((....))))).),-15.2 kcal/mol,32.5 °C
GAGAGAGGAAACTCCCTC (((.(((....))).))),-22.1 kcal/mol,28.6 °C
GCGTTAACACGC ((((....)))),-20.1 kcal/mol,49.1 °C
GCGGTGTTCCGC ((((....)))),-20 kcal/mol,65.7 °C
GAATGCGGAAACGCATCC (.(((((....))))).),-11.6 kcal/mol,42.5 °C
GCACCGCGAAAGCAGGGC ((.(.((....)).).)),-16 kcal/mol,57.5 °C
GCAAGGTCGAAAGACTGC (((..(((....)))))),-19.1 kcal/mol,40.5 °C
GCACCCGAAAGGGATGC ((((((....))).))),-28.7 kcal/mol,60.5 °C
GCTTGACCGAAAGGTAGC (((..(((....)))))),-21.4 kcal/mol,38.7 °C
GGTCAAGGAAACTTGGTC (..((((....))))..),-13.9 kcal/mol,29.7 °C
GAATTCGGAAACGAATTC (((((((....))))))),-35 kcal/mol,58.6 °C
GAATACGAAAGTATTTC ((((((....))).))),-15.8 kcal/mol,38.3 °C
GGATGCGAAAGCAATCC ((((((....))).))),-27.8 kcal/mol,57.9 °C
GACTGGGGAAACCTGGTC (((..((....))..))),-34.9 kcal/mol,38.9 °C
GATCGTAGAGACGATC ((((((....)))))),-25.4 kcal/mol,51.9 °C
GTACTGGGAAACCAGTAC (((((((....))))))),-36.9 kcal/mol,58.5 °C
CGTCCGGAAACGGCTACG ((((((....)))..))),-12.6 kcal/mol,34 °C
GATCCGAATCGGATC ((((((...)))))),-36 kcal/mol,55 °C
GATCGCAGACGCGATC ((((((....)))))),-30.9 kcal/mol,67.8 °C

Sequence,folding enthalpy [1],Tm [2]
GACGGCGGAAACACCGTC (((((.(....).))))),-42.4 kcal/mol,54 °C
GCGCGCGAAAGCGAACGC ((((((....)))..))),-22.9 kcal/mol,60 °C
GTAACCCGAAAGGGATAC (((.(((....))).))),-23.4 kcal/mol,48.6 °C
GTGATCTCGAAAGAGCAC (((..(((....)))))),-25.7 kcal/mol,45.5 °C
GATCGAGCCTTCGATC ((((((....)))))),-39.5 kcal/mol,56.4 °C
GATGGGAAACCATC (((((....))))),-26.5 kcal/mol,49.9 °C
GTCCGATCGAAAGATGAC (((..(((....)))))),-10.7 kcal/mol,28.3 °C
GCTACGCGAAAGCCTGGC ((.(.((....)).).)),-13.4 kcal/mol,34.4 °C
GCCTAGGGAAACCTGGGC (((.(((....))).))),-38.3 kcal/mol,55.1 °C
GGCTGCGAAAGCACAGCC ((((((....)))..))),-25.6 kcal/mol,57.8 °C
GGCGGCGAAAGCCCAGCC ((((((....)))..))),-18.5 kcal/mol,57.8 °C
GTTATGGGAAACTATAAC (((((.(....).))))),-23.8 kcal/mol,34.6 °C
GGATGGGGAAACCCACCC ((.((((....)))).)),-24.1 kcal/mol,45.1 °C
CGACCGGAAACGGAGTCG ((((((....)))..))),-27.2 kcal/mol,45.4 °C
GATCTAACTTTAGATC ((((((....)))))),-29.9 kcal/mol,43.2 °C
GGGATAGCGAAAGCTCCC (((..(((....)))))),-21.8 kcal/mol,50.1 °C
GCAAGGCGAAAGCGCTGC (((..((....))..))),-17.3 kcal/mol,50.2 °C
CGCCCGGAAACGGCAGCG ((((((....)))..))),-30.7 kcal/mol,48.7 °C
GAAGTGACGAAAGTCTTC (((..(((....)))))),-8.64 kcal/mol,27.8 °C
GATTCGGAAACGAATC ((((((....)))))),-32.2 kcal/mol,58.6 °C
GCGATGCGAAAGCTACGC (((..((....))..))),-18.1 kcal/mol,65 °C
GATCTCCCCTGAGATC ((((((....)))))),-45.1 kcal/mol,51.6 °C
GATCCCCCGAGGGATC ((((((....)))))),-34.6 kcal/mol,62.1 °C

Sequence,folding enthalpy [1],Tm [2]
GATCGGCGAAAGCCTATC (((.(((....))).))),-19.2 kcal/mol,39.9 °C
GAAAACGAAAGTTCTTC ((((((....))).))),-17.8 kcal/mol,36.1 °C
CGTGCGGAAACGCAGACG ((((((....)))..))),-15.7 kcal/mol,47.4 °C
CGATTCGGAAACGATTCG (((.(((....))).))),-33.2 kcal/mol,45.8 °C
GACCTACGAAAGTAAGTC (((.(((....))).))),-23.1 kcal/mol,38 °C
GACGACGGAAACGTCGCC (.(((((....))))).),-12.2 kcal/mol,53.1 °C
GTAACAGGAAACCGTTAC (((((.(....).))))),-29.5 kcal/mol,37.5 °C
GATCACATAGGTGATC ((((((....)))))),-39.1 kcal/mol,55.8 °C
GTACCGTCGAAAGACTAC (((..(((....)))))),-8.88 kcal/mol,25.7 °C
GCATAGCGAAAGCTTGGC ((..(((....)))..)),-18.6 kcal/mol,41.9 °C
CGCGGAACGGTCCGCG ((((((....)))))),-38.7 kcal/mol,61.6 °C
GTGCAGTCGAAAGACCAC (((..(((....)))))),-16.4 kcal/mol,38.7 °C
GCTCACGGAAACATGAGC (((((.(....).))))),-34.6 kcal/mol,44.9 °C
GCCAGACGAAAGTCGGC (((.(((....)))))),-27.6 kcal/mol,66.6 °C
GCATACGAAAGTATGTGC ((((((....)))..))),-23 kcal/mol,52.2 °C
GCACTGGGAAACCAGCAC (..((((....))))..),-10.1 kcal/mol,27.3 °C
GGTCACGGAAACGTGATC (.(((((....))))).),-30.4 kcal/mol,53 °C
GGAGGTGGAAACACCTTC (.(((((....))))).),-29 kcal/mol,51.4 °C
GATCCTTCGAGGATC ((((((...)))))),-28.7 kcal/mol,54.4 °C
GCCGCAGGAAACTGCGAC (.(((((....))))).),-13.1 kcal/mol,48.8 °C
GGGTCCCGAAAGGGTCCC (((.(((....))).))),-31 kcal/mol,64.9 °C
GAGGTCGGAAACAACCTC (((((.(....).))))),-28.8 kcal/mol,41.2 °C
GCATGGCGAAAGCCTGC (((.(((....)))))),-27 kcal/mol,63.8 °C
